Source: PubChem (several laboratories)
aSyn UTR inh – 5' untranslated region of α-synuclein, MLPCN primary screen | alpha-synuclein 5'UTR reporter, inhibitor activity | inhibition, % (tested at 7.5 µM) | hit rate 0.82% among 300,000 | AID 1813; in the data active = inhibition above about 60%;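 also: H4 neuroglioblastoma cells stably carrying SNCA 5'UTR luciferase fusion; 0% = DMSO wells and 100% = positive control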
T cruzi repl – blocks replication of Trypanosoma cruzi; T. cruzi beta-gal in NIH3T3, luminescence, 90 h; inhibition, % (test concentration not listed); hit rate 1.4% among 300,000;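 active = mean inhibition across valid replicates above about 55%, limit read from the data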;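 also: signal also drops with host cell toxicity which is not excluded here; 0% = plate median of DMSO wells and 100% = zero luminescence signal; higher percent means less beta-gal luminescence so fewer parasites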
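Read-out: Parasite load inhibition, % | Test system: Mouse NIH/3T3 fibroblasts infected with β-gal-expressing T. cruzi Tulahuen C4 | Amount: 5,000 cells/well | Medium: DMEM, 2% fetal bovine serum | Signal: GalScreen β-gal luminescence, detergent lysis, 60 min | Timing: 3 h attach, ≥90 h co-culture | Also added: Tulahuen C4 trypomastigotes, 5000/well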
CSC inhib – cancer stem cell inhibition | inhibition, % at 7.5 µM | cancer stem cell-like cells viability, luminescence | hit rate 1.1% among 300,000 | AID 2717; in the data active = inhibition above about 75%; tested in HMLE shEcad cells
Mdm2-MdmX inh – disrupts the human Mdm2-MdmX interaction; O15151+Q00987; SaOS-2 split-luciferase Mdm2/MdmX complementation, luminescence; inhibition, % at 8 µM; hit rate 3% among 330,000;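 active = inhibition of at least 50% at 8 µM in the primary screen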
Target sequence (O15151 whole entry, looked up): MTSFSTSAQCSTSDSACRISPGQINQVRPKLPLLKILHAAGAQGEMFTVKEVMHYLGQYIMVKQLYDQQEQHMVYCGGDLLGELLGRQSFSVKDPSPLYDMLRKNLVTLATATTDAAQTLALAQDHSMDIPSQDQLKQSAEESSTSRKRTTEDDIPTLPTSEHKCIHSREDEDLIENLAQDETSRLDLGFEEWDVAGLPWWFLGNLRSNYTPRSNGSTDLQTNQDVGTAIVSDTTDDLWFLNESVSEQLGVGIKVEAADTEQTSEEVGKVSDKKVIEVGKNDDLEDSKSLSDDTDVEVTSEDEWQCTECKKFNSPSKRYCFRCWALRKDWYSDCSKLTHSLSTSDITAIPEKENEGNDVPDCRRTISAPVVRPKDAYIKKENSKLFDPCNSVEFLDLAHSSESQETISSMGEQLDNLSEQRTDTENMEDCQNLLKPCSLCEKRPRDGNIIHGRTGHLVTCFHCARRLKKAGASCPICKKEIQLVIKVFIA
Target sequence (Q00987 whole entry, looked up): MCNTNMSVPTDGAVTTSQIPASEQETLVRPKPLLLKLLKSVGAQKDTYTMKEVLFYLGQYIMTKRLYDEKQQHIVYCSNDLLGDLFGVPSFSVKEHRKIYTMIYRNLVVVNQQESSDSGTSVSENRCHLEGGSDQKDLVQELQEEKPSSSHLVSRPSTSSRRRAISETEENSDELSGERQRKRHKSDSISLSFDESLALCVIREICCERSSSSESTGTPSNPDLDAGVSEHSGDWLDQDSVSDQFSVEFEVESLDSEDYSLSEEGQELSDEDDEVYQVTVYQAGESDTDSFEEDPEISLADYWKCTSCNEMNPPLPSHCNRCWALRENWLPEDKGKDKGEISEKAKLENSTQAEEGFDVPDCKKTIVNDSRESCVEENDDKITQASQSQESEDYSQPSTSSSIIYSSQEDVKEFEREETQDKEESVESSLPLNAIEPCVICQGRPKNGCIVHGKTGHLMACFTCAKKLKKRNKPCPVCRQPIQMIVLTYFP
SKKanGAS inh – inhibitors of SKKanGAS S. pyogenes growth in kanamycin (SK-promoter or general growth effect); BacTiter-Glo, 6 h; inhibition, % at 7.5 µM; hit rate 1.3% among 300,000; AID 1662;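 active = mean replicate score, as percent of positive control median, at least 50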;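 also: strain carries kanamycin resistance gene driven by streptokinase promoter and grows in 40 µg/ml kanamycin; loss of luminescence reflects streptokinase promoter inhibition or plain growth inhibition; 0% = median of DMSO wells and 100% = positive control at its reference dose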
Mdm2-MdmX conf – confirmation of human Mdm2/MdmX interaction inhibitors; shares compounds with Mdm2-MdmX inh; Mdm2-MdmX binding, luminescent assay; inhibition, % at 8 µM; hit rate 55% among 10,000; AID 489028; in the data active = inhibition above about 40%
Full FLuc ctr – full-length luciferase inhibition in Mdm2/MdmX counter-screen | shares compounds with Mdm2-MdmX inh | SaOS-2 full-length luciferase counterscreen, luminescence | inhibition, % at 8 µM | hit rate 77% among 6,200;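 active = mean inhibition at 8 µM reaching about 37%, which flags the compound as non-specific, limit read from the data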;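 also: p53-null SaOS-2 cells with luciferase driven by a doxycycline-inducible promoter; compound on cells about two nights before reading with doxycycline added after day one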
* = called active by the depositor; ? = inconclusive; / = no result shown. The list is not random: actives were taken first. Their share in the collection is about 5.4%.

SMILES | aSyn UTR inh | T cruzi repl | CSC inhib | Mdm2-MdmX inh | SKKanGAS inh | Mdm2-MdmX conf | Full FLuc ctr
O=S(=O)(Nc1cc2nc3ccccc3nc2n1Cc1ccccc1)c1ccc(Cl)cc1 | 8 | 2 | 112* | / | 48 | / | /
O=[N+]([O-])c1ccc(-c2nc(Nc3cccc(O)c3)c3ccccc3n2)cc1 | 20 | -14 | 94* | 82* | ? | 7 | /
O=C(Nc1ccc(Cl)cn1)c1cccc2ccccc12 | -18 | -1 | 59 | 52* | 3 | 42* | 71*
COc1ccc(C(=O)Nc2cc(C)nn2-c2ccc(C)cc2)cc1 | -16 | 7 | 8 | -12 | 0 | / | /
CC(=O)c1c(C)[nH]c(C(=O)OCc2csc(CC(=O)Nc3ccccc3C)n2)c1C | / | / | 5 | 51* | / | 18 | /
Cc1ccc(NC(=O)c2cc(S(=O)(=O)N3CCc4ccccc43)cn2C)cc1C | 27 | 5 | 33 | 55* | 12 | 22 | /
COc1ccc(CNC(=S)Nc2ccccc2)cc1Cl | 5 | 4 | 5 | 44 | 2 | / | /
Cc1ncc(CO)c(/C=N/NC(=O)c2cc3c(s2)CCCC3)c1O | 36 | 5 | 72 | 58* | 37 | 42* | 51*
CCOc1ccccc1NC(=O)NC1CC2CCCC(C1)N2Cc1nnnn1CCc1ccccc1 (stereo unspecified) | 13 | 5 | -18 | 10 | 4 | / | /
CC(C)CNC(=O)c1ccccc1NC(=O)CCSc1ccccc1 | -2 | 11 | 5 | 9 | 4 | / | /
O=C(CCSc1ccccc1)N1CCN(c2ccccc2)CC1 | -137 | 12 | -11 | -75 | -12 | / | /
CN(C)CCNC(=O)/C(=C/c1ccc(-c2ccc(Cl)cc2Cl)o1)NC(=O)c1ccccc1 | 29 | 32 | 110* | 100* | 1 | 100* | 26
CCOC(=O)CSc1nc2c(sc(=S)n2-c2ccccc2OC)c(=O)n1Cc1ccco1 | -21 | 2 | 14 | 12 | 6 | / | /
OCCN1CCN(Cc2cc(Cl)c3cccnc3c2O)CC1 | 20 | -11 | 23 | 44 | -8 | / | /
COc1ccc(-c2[nH]ncc2C=O)cc1 | 18 | 0 | -2 | 10 | 6 | / | /
C#CC(=O)N(c1ccc(OC)cc1OC)C(C(=O)NC1CCCC1)c1cccs1 (stereo unspecified) | 92* | 16 | -2 | 89* | -14 | 100* | 51*
CCn1c(=O)c2cc(C(=O)NCCCOC)sc2c2ccccc21 | -85 | 1 | 31 | 64* | -1 | 49* | 103*
COC(=O)c1[nH]c2ccccc2c1CN1CCOCC1 | 17 | -1 | -3 | 32 | -1 | / | /
CC1(C)CC(NC(=O)c2sc3cc(Cl)ccc3c2Cl)CC(C)(C)N1 | 35 | 29 | 49 | 87* | -2 | 62* | 46*
O=C(c1ccco1)N1CCN(C2CCCC2)CC1 | 2 | 11 | / | -21 | -4 | / | /
O=C(CCS(=O)(=O)Cc1ccccc1)Nc1nc2c(s1)CCCC2 | -9 | -6 | 47 | 56* | -4 | 63* | 61*
Cc1coc2c1C(=O)C(=O)c1c-2ccc2c1CCCC2(C)C | 63* | -18 | -2 | 53* | 42 | 6 | /
CC[C@@H](C)[C@H](CN[C@H](CNC)C(C)C)NC[C@@H](C)c1ccc(CC(C)C)cc1 | 14 | 37 | 45 | 98* | 64* | 100* | 52*
N#Cc1c(NC(=O)c2cnccn2)sc2c1CCCC2 | -128 | -10 | 2 | -54 | -6 | / | /
CCCCC(=O)Nc1ccc2c3c(cccc13)C(=O)N2CC | -9 | -2 | 4 | 55* | -5 | 37 | 59*
SMILES | aSyn UTR inh | T cruzi repl | CSC inhib | Mdm2-MdmX inh | SKKanGAS inh | Mdm2-MdmX conf | Full FLuc ctr
C/C=C(\C)C(=O)NCCN1C2=NC[C@H](Cc3ccccc3)N2C[C@@H]1Cc1ccc(OC)cc1 | 23 | -7 | -9 | -18 | -1 | / | /
Cc1cnn(-c2cc(N/N=C/c3ccccc3Cl)ncn2)c1 | -10 | -11 | 16 | 63* | -12 | -2 | /
O=C(O)CNC(=O)c1ccc(N2CCOCC2)cc1[N+](=O)[O-] | -11 | 8 | 2 | 6 | -25 | / | /
COc1cc2ccccc2cc1C(=O)N1CCN(C(C)=O)CC1 | -13 | -9 | -7 | 16 | -1 | / | /
CC(=O)N1N=C(c2cccc(Cl)c2)OC1c1cccc([N+](=O)[O-])c1 (stereo unspecified) | 6 | -11 | 6 | 65* | 5 | -15 | /
COC(=O)[C@@]1(Cc2ccccc2)[C@H]2C(=O)N(Cc3ccccc3)C(=O)[C@H]2[C@H]2CN=C(SCc3ccc(Cl)cc3)N21 | / | / | / | 99* | / | 99* | 53*
C=CCS(=O)(=O)c1nc2ccccc2s1 | -22 | -36 | 26 | 63* | 2 | 38 | 42*
CCOc1ccc(C(=O)N[C@H](C(=O)Nc2cccc(S(=O)(=O)N3CCCCC3)c2)C(C)C)cc1 | 76* | 9 | 7 | 51* | 5 | 32 | /
O=C(COc1ccc2ccccc2c1)Nc1cccc(C(=O)Nc2ccccc2C(=O)O)c1 | 5 | -15 | 58 | -3 | 55* | / | /
C=C(C)COc1ccc(-c2n[nH]c(C)c2-c2ccc(OC)c(OC)c2)c(O)c1 | 49 | 20 | 81* | 71* | 21 | 54* | 63*
COc1ccc(Cc2nnc(NC(=O)Nc3ccc(C)cc3)s2)cc1OC | -57 | -5 | -6 | 29 | -15 | / | /
Cc1ccc(N2CC(C(=O)N3CCC(C(=O)Nc4ccc(Br)cc4)CC3)CC2=O)cc1 (stereo unspecified) | 26 | -10 | -6 | 20 | 5 | / | /
Fc1ccccc1N1CC(c2ccccc2)C(c2cccs2)=N1 (stereo unspecified) | -7 | -3 | 15 | 6 | -6 | / | /
CCC(C)[C@H](N)c1cn([C@@H](Cc2cc3ccccc3[nH]2)C(=O)N2CCNCC2)nn1 (stereo partly specified) | -11 | -4 | 4 | 10 | 10 | / | /
CCOc1ccccc1-c1nc(-c2ccc(NC(=O)Cc3ccc(OC)cc3)cc2)no1 | -61 | 19 | 16 | 57* | 2 | 37 | /
CSc1cccc(NC(=S)Nc2cc(C)ccc2C)c1 | -139 | 8 | 13 | 7 | -15 | / | /
COc1ccc2ncn(-c3ccccc3)c2c1 | -16 | 5 | -8 | 63* | -1 | 50* | 42*
Cc1ccc(C(=O)O/N=C(\N)c2ccccn2)cc1C | 46 | 0 | -1 | 82* | -7 | 70* | 64*
CCOc1ccccc1CN1CCNC(=O)C1CC(=O)NC1CCCCCCC1 (stereo unspecified) | 16 | 25 | -9 | 5 | 1 | / | /
Cc1cccc(Nc2nc(N)c([N+](=O)[O-])c(NCc3ccccc3)n2)c1 | 14 | 10 | 61 | 52* | 12 | 33 | /
COC(=O)N/N=C\c1c(C)nn(-c2ccccc2)c1Cl | -54 | -12 | 7 | -26 | 2 | / | /
